Measured values from ChEMBL document CHEMBL5674869, “The Histone Methyltransferase Inhibitor A-366 Uncovers a Role for G9a/GLP in the Epigenetics of Leukemia” (PLoS One, 2015).
Calls of active or inactive are those of the source. The calls are words filed in the database; no cut-off is given here.

Columns and labels:
[1] = biological target: T1, Histone-lysine N-methyltransferase EHMT2 (Homo sapiens) (UniProt Q96KQ7); experiment: Inhibition of G9a in human MCF7 cells assessed as decrease in […] levels at 0.3 to 3 uM after 72 hrs by Western blot analysis; assay type: cell-based; conditions: dose 0.3-3 µM
T1 sequence (whole entry): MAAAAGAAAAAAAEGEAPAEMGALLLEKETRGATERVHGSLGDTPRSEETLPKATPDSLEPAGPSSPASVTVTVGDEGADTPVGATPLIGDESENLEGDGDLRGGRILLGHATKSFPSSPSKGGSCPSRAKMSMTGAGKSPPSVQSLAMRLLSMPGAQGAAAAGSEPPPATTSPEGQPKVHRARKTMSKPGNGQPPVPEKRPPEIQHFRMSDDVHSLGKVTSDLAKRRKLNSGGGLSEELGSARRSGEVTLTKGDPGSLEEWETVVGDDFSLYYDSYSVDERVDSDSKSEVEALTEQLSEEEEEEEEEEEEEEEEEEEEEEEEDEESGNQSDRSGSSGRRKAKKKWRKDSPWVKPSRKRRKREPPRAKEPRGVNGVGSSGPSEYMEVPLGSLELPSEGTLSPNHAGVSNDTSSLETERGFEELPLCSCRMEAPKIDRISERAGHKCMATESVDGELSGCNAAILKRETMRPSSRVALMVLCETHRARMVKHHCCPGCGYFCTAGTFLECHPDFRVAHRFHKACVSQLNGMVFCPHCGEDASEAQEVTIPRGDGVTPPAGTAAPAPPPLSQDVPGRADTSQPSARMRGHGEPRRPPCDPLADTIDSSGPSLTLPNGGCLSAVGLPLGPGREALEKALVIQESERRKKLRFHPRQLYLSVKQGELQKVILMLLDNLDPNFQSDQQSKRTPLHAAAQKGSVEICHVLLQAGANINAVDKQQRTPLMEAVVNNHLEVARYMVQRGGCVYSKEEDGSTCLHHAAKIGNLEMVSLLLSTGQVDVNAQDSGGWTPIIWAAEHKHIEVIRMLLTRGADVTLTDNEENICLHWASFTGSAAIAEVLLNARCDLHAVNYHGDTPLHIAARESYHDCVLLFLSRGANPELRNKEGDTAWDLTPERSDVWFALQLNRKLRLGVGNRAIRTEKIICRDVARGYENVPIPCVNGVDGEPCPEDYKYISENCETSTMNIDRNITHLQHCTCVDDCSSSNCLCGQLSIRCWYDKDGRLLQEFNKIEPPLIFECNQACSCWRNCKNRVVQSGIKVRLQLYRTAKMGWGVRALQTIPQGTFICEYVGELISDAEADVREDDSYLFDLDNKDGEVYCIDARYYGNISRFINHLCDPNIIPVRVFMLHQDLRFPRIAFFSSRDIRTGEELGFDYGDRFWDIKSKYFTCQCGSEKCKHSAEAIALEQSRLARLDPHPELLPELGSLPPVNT

CWR22R = experiment: Antiproliferative against human 22RV1 cells after 5 days by Cell-Titer Glo assay; assay type: functional, cell-based; conditions: 22Rv1, 120 h
Outline: (§1)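 ATCC tumor lines were grown in their recommended media with 10% FBS and STR-authenticated. Cells were exposed to compound for the stated number of days. Viable cells were read by CellTiter-Glo endpoint. Inhibition was the ratio of treated to untreated wells, with cell-free wells set as 100% inhibition. The EC50 was taken from the dose response.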

KMS-11 = experiment: Antiproliferative against human KMS-11 cells after 5 days by Cell-Titer Glo assay; assay type: functional, cell-based; conditions: KMS-11, 120 h; outline: as §1
[2] = biological target: T1, Histone-lysine N-methyltransferase EHMT2 (Homo sapiens); experiment: Inhibition of G9a in human PC-3 cells assessed as decrease in H3K9me2 levels after 72 hrs by Western blot analysis
MOLT-16 = experiment: Antiproliferative activity against human MOLT-16 cells at EC50 after 5 days by Cell-Titer-Glo assay; assay type: functional, cell-based; conditions: time 5.0 day; outline: as §1
Calu-6 = experiment: Antiproliferative against human Calu-6 cells after 5 days by Cell-Titer Glo assay; assay type: functional, cell-based; conditions: Calu-6, 120 h; outline: as §1
NCI-H2009 = experiment: Antiproliferative against human NCI-H2009 cells after 5 days by Cell-Titer Glo assay; assay type: functional, cell-based; conditions: NCI-H2009, 120 h; outline: as §1
IMR-32 = experiment: Antiproliferative against human IMR-32 cells after 7 days by Cell-Titer Glo assay; assay type: functional, cell-based; conditions: IMR-32, 168 h; outline: as §1
KMS-12-BM = experiment: Antiproliferative against human KMS-12-BM cells after 5 days by Cell-Titer Glo assay; assay type: functional, cell-based; conditions: 120 h; outline: as §1
NCI-H661 = experiment: Antiproliferative against human NCI-H661 cells after 5 days by Cell-Titer Glo assay; assay type: functional, cell-based; conditions: NCI-H661, 120 h; outline: as §1
ZR-75-30 = experiment: Antiproliferative against human ZR-75-30 cells after 7 days by Cell-Titer Glo assay; assay type: functional, cell-based; conditions: ZR-75-30, 168 h; outline: as §1
NCI-H522 = experiment: Antiproliferative against human NCI-H522 cells after 5 days by Cell-Titer Glo assay; assay type: functional, cell-based; conditions: NCI-H522, 120 h; outline: as §1
SK-BR-3 = experiment: Antiproliferative against human SK-BR-3 cells after 5 days by Cell-Titer Glo assay; assay type: functional, cell-based; conditions: SK-BR-3, 120 h; outline: as §1
K562 = experiment: Antiproliferative against human K562 cells after 5 days by Cell-Titer Glo assay; assay type: functional, cell-based; conditions: K562, 120 h; outline: as §1
Kasumi 1 = experiment: Antiproliferative against human Kasumi-1 cells after 5 days by Cell-Titer Glo assay; assay type: functional, cell-based; conditions: Kasumi 1, 120 h; outline: as §1
PA-1 = experiment: Antiproliferative against human PA-1 cells after 7 days by Cell-Titer Glo assay; assay type: functional, cell-based; conditions: PA-1, 168 h; outline: as §1
[3] = biological target: T1, Histone-lysine N-methyltransferase EHMT2 (Homo sapiens); experiment: Inhibition of G9a in human MOLT-16 cells assessed as decrease in […] levels after 72 hrs by Western blot analysis; assay type: cell-based
Outline: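 MOLT-16 T-ALL cells treated 3 days with compound over a concentration range and lysed. Lysates normalized and immunoblotted for H3K9me2, total H3 and G9a.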

SK-N-MC = experiment: Antiproliferative against human SK-N-MC cells after 7 days by Cell-Titer Glo assay; assay type: functional, cell-based; conditions: 168 h; outline: as §1
DU-145 = experiment: Antiproliferative against human DU-145 cells after 5 days by Cell-Titer Glo assay; assay type: functional, cell-based; conditions: DU-145, 120 h; outline: as §1
MV4-11 = experiment: Antiproliferative against human MV4-11 cells after 5 days by Cell-Titer Glo assay; assay type: functional, cell-based; conditions: MV4-11, 120 h; outline: as §1
HT-1080 = experiment: Antiproliferative against human HT-1080 cells after 5 days by Cell-Titer Glo assay; assay type: functional, cell-based; conditions: HT-1080, 120 h; outline: as §1
HL-60 = experiment: Antiproliferative against human HL-60 cells after 5 days by Cell-Titer Glo assay; assay type: functional, cell-based; conditions: HL-60, 120 h; outline: as §1
[4] = Antiproliferative against human tsA201 cells after 7 days by Cell-Titer Glo assay; assay type: functional, cell-based; conditions: tsA201, 168 h; outline: as §1
G-401 = experiment: Antiproliferative against human G-401 cells after 7 days by Cell-Titer Glo assay; assay type: functional, cell-based; conditions: G-401, 168 h; outline: as §1
U2OS = experiment: Antiproliferative against human U2OS cells after 7 days by Cell-Titer Glo assay; assay type: functional, cell-based; conditions: 168 h; outline: as §1
Daoy = experiment: Antiproliferative against human Daoy cells after 7 days by Cell-Titer Glo assay; assay type: functional, cell-based; conditions: 168 h; outline: as §1

Row | inhibition [1] | inhibition [2] | EC50 (Calu-6) | EC50 (NCI-H2009) | EC50 (NCI-H661) | EC50 (NCI-H522) | EC50 (SK-BR-3) | EC50 (K562) | inhibition [3] | EC50 (SK-N-MC) | EC50 (DU-145) | EC50 (MV4-11) | Structure (SMILES) | EC50 (CWR22R) | EC50 (KMS-11) | Activity (MOLT-16) | EC50 (IMR-32) | EC50 (KMS-12-BM) | EC50 (ZR-75-30) | EC50 (Kasumi 1) | EC50 (PA-1) | also measured
1 | Active | Dose-Dependent Effect | > 10000 nM | > 10 µM | > 10 µM | > 10000 nM | > 10000 nM | > 10 µM | Active | > 10000 nM | > 10000 nM | > 10000 nM | COc1cc2c(cc1OCCCN1CCCC1)N=C(N)C21CCC1 | > 10000 nM | > 10 µM | inactive | > 10 µM | > 10 µM | > 10000 nM | > 10000 nM | > 10000 nM | EC50 (HT-1080): > 10000 nM; EC50 (HL-60): > 10 µM; EC50 [4]: > 10 µM; EC50 (G-401): > 10000 nM; EC50 (U2OS): > 10000 nM; EC50 (Daoy): > 10000 nM
2 | Active | Active | 1500 nM | 3.9 µM | 4.9 µM | 1500 nM | 600 nM | 5.3 µM | Active | 200 nM | 700 nM | 1700 nM | COc1cc2c(NC3CCN(C(C)C)CC3)nc(C3CCCCC3)nc2cc1OCCCN1CCCC1 | 200 nM | 4 µM | Active | > 10 µM | 4.4 µM | 1200 nM | 1100 nM | 200 nM | EC50 (HT-1080): 500 nM; EC50 (HL-60): 6.5 µM; EC50 [4]: > 10 µM; EC50 (G-401): 400 nM; EC50 (U2OS): 500 nM; EC50 (Daoy): 100 nM
